Results from different studies.
Effect on: cell growth or viability

Structure (SMILES) | cell line | technique | concentration | time | quantity | result
Cc1cc(Cn2ccnc2)nn1C | SH-SY5Y | MTT | – | 24 h | IC50 | 487 µM
CNC(=O)c1cc(Oc2ccc(NC(=O)Nc3ccc(Cl)c(C(F)(F)F)c3)cc2)ccn1 | PLC-PRF-5 | imaging | – | 72 h | IC50 | 4.08 µM
Cc1nc(NC(=O)N2CCC[C@H]2C(N)=O)sc1-c1ccnc(C(C)(C)C(F)(F)F)c1 | EFM-19 | ATP luminescence | – | 5 days | EC50 | 0.38 µM
Cc1cc(C)n(Cn2ccnc2)n1 | SH-SY5Y | MTT | – | 24 h | IC50 | 50.3 µM
Cc1nc(Nc2ncc(C(=O)Nc3c(C)cccc3Cl)s2)cc(N2CC[C@H](O)C2)n1 | SUP-B15 | ATP luminescence | 10 µM | 72 h | inhibition | 66%
C[C@H](Nc1ccc2c(c1)OCCn1cc(N3C(=O)OC[C@H]3C(F)F)nc1-2)C(N)=O | EFM-19 | ATP luminescence | – | 5 days | EC50 | 0.0312 µM
COc1ccc(C[C@H](N)C(=O)N[C@H]2[C@@H](O)[C@H](n3cnc4c(N(C)C)ncnc43)O[C@@H]2CO)cc1 | J774.1 | resazurin | – | 72 h | IC50 | 1.36 µM
CN(C)CCNC(=O)c1cccn2c(=O)c3cc4ccccc4cc3nc12 | PLC-PRF-5 | imaging | – | 72 h | IC50 | 16.2 µM
